Results as given in ChEMBL document CHEMBL1759837, “Studies on chemical modification and biology of a natural product, gambogic acid (III): determination of the essential pharmacophore for biological activity” (Eur J Med Chem, 2011).
pIC50: −log10 of the molar value.

Legend:
Assay type in all cases: functional, cell-based
HepG2 = test: Antiproliferative activity against human HepG2 cells after 24 hrs by MTT assay; details: HepG2, 24 h
Summary of the method: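 Tetrazolium MTT viability test; cells exposed to compound 24 h, absorbance read at 570 nm. Survival ratio = A treated / A control × 100%; IC50 is the concentration giving 50% loss of viability. Eight concentrations in two-fold dilutions, triplicate wells, mean of two separate experiments. Compounds dissolved in DMSO (0.01 mol/L stock); control wells received medium only.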

SMMC-7721 = test: Antiproliferative activity against human SMMC7721 cells after 24 hrs by MTT assay; details: SMMC-7721, 24 h
Summary of the method: (§1)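 Cells grown at 37 °C in humidified 5% CO2 with benzylpenicillin and streptomycin. Compounds came from 0.01 mol/L DMSO stocks and were tested at eight two-fold dilutions in triplicate, with medium-only controls, for 24 h. MTT absorbance was read at 570 nm. Survival = A_treatment/A_control × 100. IC50 is the concentration giving 50% viability inhibition, as the mean of two separate experiments.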

BGC-823 = test: Antiproliferative activity against human BGC823 cells after 24 hrs by MTT assay; details: BGC-823, 24 h; summary of the method: as §1
MCF7 = test: Antiproliferative activity against human MCF7 cells after 24 hrs by MTT assay; details: MCF7, 24 h; summary of the method: as §1

- pIC50 (HepG2): 4.63
- pIC50 (SMMC-7721): 4.91
- pIC50 (BGC-823): 4.75
- pIC50 (MCF7): 4.91
Structure (SMILES): CC(C)=CCC12OC(C)(C)C3CC(C=C4C(=O)c5ccc(O)cc5OC431)C2=O (centres undefined)
